Results taken from ChEMBL document CHEMBL1125381, “Synthesis and alpha-adrenergic activities of 2- and 4-substituted imidazoline and imidazole analogues” (J Med Chem, 1992).

How the values were obtained:
[1] = target: T1, Adrenergic receptor alpha-2 (Homo sapiens, UniProt P08913+P18825+P18089); test: Compound was evaluated for Adrenergic activity against Alpha-2 adrenergic receptor in human platelets
T1 sequence (P08913 whole entry): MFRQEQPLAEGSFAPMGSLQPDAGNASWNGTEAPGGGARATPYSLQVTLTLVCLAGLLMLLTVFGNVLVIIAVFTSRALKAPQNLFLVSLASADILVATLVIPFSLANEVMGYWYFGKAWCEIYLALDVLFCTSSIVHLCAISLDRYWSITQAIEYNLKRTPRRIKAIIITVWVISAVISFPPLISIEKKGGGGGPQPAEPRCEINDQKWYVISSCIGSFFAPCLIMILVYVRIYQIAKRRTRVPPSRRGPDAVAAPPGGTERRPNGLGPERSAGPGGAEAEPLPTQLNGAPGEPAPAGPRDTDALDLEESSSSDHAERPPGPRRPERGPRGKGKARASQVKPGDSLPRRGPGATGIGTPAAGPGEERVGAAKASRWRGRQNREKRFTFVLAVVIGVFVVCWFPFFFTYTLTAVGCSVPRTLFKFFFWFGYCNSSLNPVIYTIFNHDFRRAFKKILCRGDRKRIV
T1 sequence (P18825 whole entry): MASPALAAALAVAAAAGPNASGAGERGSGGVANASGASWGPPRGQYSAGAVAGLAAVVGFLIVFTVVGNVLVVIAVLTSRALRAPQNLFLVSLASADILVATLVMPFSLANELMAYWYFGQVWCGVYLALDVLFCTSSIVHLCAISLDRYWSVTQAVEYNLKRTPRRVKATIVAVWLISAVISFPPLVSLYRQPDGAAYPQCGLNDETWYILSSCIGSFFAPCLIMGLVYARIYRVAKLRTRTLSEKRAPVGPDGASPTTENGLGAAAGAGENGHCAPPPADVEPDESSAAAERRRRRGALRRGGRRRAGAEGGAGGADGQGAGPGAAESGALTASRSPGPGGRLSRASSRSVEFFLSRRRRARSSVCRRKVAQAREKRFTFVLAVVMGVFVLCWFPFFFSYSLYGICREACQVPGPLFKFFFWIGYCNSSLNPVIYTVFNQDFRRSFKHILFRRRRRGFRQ
T1 sequence (P18089 whole entry): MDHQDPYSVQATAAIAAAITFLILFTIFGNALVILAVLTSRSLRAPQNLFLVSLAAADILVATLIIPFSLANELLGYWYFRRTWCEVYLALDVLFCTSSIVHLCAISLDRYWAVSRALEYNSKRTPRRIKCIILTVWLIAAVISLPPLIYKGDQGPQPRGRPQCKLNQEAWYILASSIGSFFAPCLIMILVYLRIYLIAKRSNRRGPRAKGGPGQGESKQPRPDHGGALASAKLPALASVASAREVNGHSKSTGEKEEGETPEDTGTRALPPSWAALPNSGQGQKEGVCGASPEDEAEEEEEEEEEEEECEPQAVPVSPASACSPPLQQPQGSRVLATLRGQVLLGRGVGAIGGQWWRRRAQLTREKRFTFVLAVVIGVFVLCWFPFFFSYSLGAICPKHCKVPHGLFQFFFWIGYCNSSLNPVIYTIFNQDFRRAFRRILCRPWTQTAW
In short: (§1)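 Platelet-rich plasma from drug-free human volunteers (no medication for 10 days) treated with 1 mM aspirin. Inhibitors added at various concentrations 1 min before epinephrine. Read-out is primary-wave aggregation. […] Potency ratio = IC50 of medetomidine / IC50 of analogue.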

Rattus norvegicus [2] = species: Rattus norvegicus; test: Molar concentration of analogue which shifts concentration curve of phenylephrine to the right by 2-fold (0.3 log units); type: functional
In short: (§2)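 Rat aorta (α1) antagonism. KB is the molar analogue concentration that shifts the phenylephrine concentration-response curve 2-fold (0.3 log units) to the right. Derived by computerized analysis of the concentration-response data.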

[3] = Potency ratio is defined as IC50(medetomidine)/IC50(compound); in short: as §1
[4] = target: Adrenergic receptor alpha-1 (Rattus norvegicus) (UniProt P15823+P23944+P43140); test: Molar concentration towards Alpha-1 adrenergic receptor which shifts concentration curve of phenylephrine to the right by 2-fold (0.3 log units); in short: as §2
Rattus norvegicus [5] = species: Rattus norvegicus; test: Percent maximal analogue response relative to phenylephrine =100%; type: functional
In short: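 Rat aorta (α1) contraction. The maximal response to each analogue is expressed as percent of the maximal response to the reference agonist phenylephrine (phenylephrine = 100%). Mean ± SEM, N = 4.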

[6] = Potency ratio is defined as EC50 (medetomidine) / EC50 (compound)
[7] = target: T2, Adrenergic receptor alpha-1 (Rattus norvegicus, UniProt P15823+P23944+P43140); test: Compound was evaluated for Adrenergic activity against Alpha-1 adrenergic receptor from rat aorta
T2 sequence (P15823 whole entry): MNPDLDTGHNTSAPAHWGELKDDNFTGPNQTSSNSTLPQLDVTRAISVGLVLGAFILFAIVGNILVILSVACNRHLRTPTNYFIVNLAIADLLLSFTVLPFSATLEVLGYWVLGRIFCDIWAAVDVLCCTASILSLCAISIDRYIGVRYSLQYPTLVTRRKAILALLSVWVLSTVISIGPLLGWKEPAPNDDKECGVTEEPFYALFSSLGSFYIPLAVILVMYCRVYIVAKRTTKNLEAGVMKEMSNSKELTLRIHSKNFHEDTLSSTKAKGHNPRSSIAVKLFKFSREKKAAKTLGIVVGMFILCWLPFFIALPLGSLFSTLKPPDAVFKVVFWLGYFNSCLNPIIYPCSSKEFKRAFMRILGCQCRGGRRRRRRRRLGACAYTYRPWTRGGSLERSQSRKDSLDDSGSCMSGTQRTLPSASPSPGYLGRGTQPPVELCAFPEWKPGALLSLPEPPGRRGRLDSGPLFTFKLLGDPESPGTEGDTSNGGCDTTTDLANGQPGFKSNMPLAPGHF
T2 sequence (P23944 whole entry): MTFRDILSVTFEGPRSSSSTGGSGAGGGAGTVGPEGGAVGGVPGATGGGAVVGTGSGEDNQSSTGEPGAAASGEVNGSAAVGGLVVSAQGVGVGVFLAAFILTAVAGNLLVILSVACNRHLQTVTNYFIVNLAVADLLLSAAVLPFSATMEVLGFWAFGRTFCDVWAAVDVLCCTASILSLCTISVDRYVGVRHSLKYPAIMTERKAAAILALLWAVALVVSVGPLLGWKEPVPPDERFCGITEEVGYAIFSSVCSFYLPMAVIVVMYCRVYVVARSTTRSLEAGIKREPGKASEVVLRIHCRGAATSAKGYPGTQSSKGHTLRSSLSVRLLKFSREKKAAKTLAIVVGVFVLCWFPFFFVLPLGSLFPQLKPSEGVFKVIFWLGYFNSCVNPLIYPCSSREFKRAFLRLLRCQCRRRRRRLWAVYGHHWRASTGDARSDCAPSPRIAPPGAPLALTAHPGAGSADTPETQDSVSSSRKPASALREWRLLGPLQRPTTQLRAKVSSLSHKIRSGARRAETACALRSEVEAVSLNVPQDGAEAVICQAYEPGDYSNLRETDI
T2 sequence (P43140 whole entry): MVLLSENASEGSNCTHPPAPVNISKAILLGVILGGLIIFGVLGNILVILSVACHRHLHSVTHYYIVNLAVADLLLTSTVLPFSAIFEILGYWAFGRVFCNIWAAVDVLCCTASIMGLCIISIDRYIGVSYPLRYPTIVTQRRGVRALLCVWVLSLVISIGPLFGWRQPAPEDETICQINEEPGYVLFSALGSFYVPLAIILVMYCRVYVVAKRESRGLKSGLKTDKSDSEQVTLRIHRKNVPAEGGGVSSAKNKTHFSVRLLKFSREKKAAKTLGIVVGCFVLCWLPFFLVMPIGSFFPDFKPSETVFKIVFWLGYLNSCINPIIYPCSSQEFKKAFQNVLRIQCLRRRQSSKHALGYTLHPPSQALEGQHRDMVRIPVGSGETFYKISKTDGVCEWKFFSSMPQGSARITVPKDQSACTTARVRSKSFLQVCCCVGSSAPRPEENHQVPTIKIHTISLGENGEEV

[8] = target: T1, Adrenergic receptor alpha-2; test: Compound was tested for Adrenergic activity against Alpha-2 adrenergic receptor from rat aorta; type: tissue-based

| Structure (SMILES) | IC50 [1] [nM] | KB (Rattus norvegicus [2]) [µM] | Potency ratio [3] | Kb [4] [nM] | Max (Rattus norvegicus [5]) [%] | Potency ratio [6] | EC50 [7] [nM] | IC50 [8] [nM] |
| --- | --- | --- | --- | --- | --- | --- | --- | --- |
| CC(c1ccc2ccccc2c1)c1ncc[nH]1.O=C(O)C(=O)O (stereo not given) | 0.61 | 1.5e-06 | 0.0054 | – | – | – | – | – |
| CC(c1ccc2ccccc2c1)c1c[nH]cn1.Cl (stereo not given) | 0.12 | – | 0.028 | 68 | – | – | – | – |
| CC(c1ncc[nH]1)c1cccc2ccccc12.Cl (stereo not given) | 0.26 | – | 0.013 | – | 40 | 0.04 | – | – |
| CC(C1=NCCN1)c1cccc2ccccc12.Cl (stereo not given) | 0.014 | – | 0.24 | – | 62 | 0.57 | – | – |
| Cl.c1ccc2c(CC3=NCCN3)cccc2c1 [NAPHAZOLINE HYDROCHLORIDE] | – | – | – | – | 68 | – | – | – |
| CC(C1=NCCN1)c1ccc2ccccc2c1.Cl (stereo not given) | 0.016 | 0.26 | 0.21 | – | – | – | – | – |
| Cl.c1ccc2c(Cc3ncc[nH]3)cccc2c1 | 0.034 | – | 0.097 | – | 56 | 1.6 | 200 | – |
| Cc1cccc(C(C)c2c[nH]cn2)c1C.Cl (stereo not given) [MEDETOMIDINE HYDROCHLORIDE] | – | – | – | – | 42 | – | 310 | – |
| CC(c1c[nH]cn1)c1cccc2ccccc12.Cl (stereo not given) | – | – | 0.97 | – | 27 | 1.6 | 200 | 0.0034 |
